Screens as filed in PubChem.
NSD2 inh: inhibitors of human histone methyltransferase NSD2. NSD2 peptide methylation, AlphaScreen, 120 min. inhibition, % at 12.5 µM. hit rate 0.54% among 310,000. AID 743445; in the data active = inhibition above about 50%
LEDGF integ inh: blocks HIV-1 LEDGF/p75-dependent DNA integration. TR-FRET IN-LEDGF/p75 DNA integration, Eu/Cy5. inhibition, % at 3.7 µM. hit rate 0.64% among 370,000. AID 743269;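 active = inhibition above the screen-wide mean plus 3 SD, cut at about 13% in these data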;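 also: signal is the Cy5 over europium emission ratio at 671 and 618 nm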
TDP2 inh: TDP2 (human) inhibition, absorbance primary screen; O95551; recombinant TDP2, T5PNP hydrolysis, p-nitrophenol absorbance 415 nm; inhibition, % at 12.8 µM; hit rate 0.34% among 370,000;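 active = inhibition above the mean of all tested compounds plus 3 SD, set per campaign, cut at about 25% in these data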
Target sequence (O95551 whole entry, looked up): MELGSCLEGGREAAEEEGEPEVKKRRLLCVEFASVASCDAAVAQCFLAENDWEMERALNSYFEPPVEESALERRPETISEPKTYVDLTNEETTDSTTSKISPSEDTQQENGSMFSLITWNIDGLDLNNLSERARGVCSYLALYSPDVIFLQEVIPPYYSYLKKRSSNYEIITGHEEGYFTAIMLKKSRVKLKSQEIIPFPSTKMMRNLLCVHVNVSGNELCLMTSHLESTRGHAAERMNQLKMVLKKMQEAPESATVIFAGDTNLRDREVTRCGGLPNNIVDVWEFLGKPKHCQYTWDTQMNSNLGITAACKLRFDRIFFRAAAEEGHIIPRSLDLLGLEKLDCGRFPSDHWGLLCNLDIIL
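Evaluation: % inhibition relative to enzyme-containing and enzyme-free wells. Material: recombinant human TDP2. Benchmarks: enzyme-free and DMSO wells. Timing: enzyme reaction with compound for 2 h at 37 °C. Compound dosing: 12.8 µM only. Measured by: p-Nitrophenol epi absorbance. Reagent: T5PNP substrate at 5 mM, a TopII-DNA adduct mimic. Replication: single well per compound.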
UHRF1 binding: human UHRF1 methylated DNA binding inhibitors; hit rate 0.75% among 370,000; Q96T88; AID 687016; inhibition, % at 4.4 µM; UHRF1 binding to methylated oligo, TR-FRET;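 also: UHRF1 SRA domain binding a hemimethylated CpG hairpin DNA probe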
MBD2 DNA inh: inhibitors of human MBD2 binding to methylated oligonucleotide | Q9UBB5 | TR-FRET | inhibition, % at 4.4 µM | hit rate 0.31% among 370,000 | AID 686964; in the data active = inhibition above about 13%
CASP6 VEID inh: blocks human caspase-6 cleavage activity | inhibition, % at 12.5 µM | purified caspase-6, Z-VEID-R110 cleavage fluorescence | hit rate 0.53% among 350,000 | P55212 | AID 686996;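 active = mean inhibition across replicates at least about 35%, with every replicate also reaching that limit, limit read from the data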
UHRF1 DNA bind: UHRF1 methyl-oligo binding inhibition as MBD2 counter-screen. shares compounds with MBD2 DNA inh. UHRF1 binding to methylated oligonucleotide, TR-FRET. inhibition, % at 4.4 µM. hit rate 25% among 1,000. AID 720530;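 also: UHRF1 SRA domain binding a labeled hemimethylated CpG hairpin DNA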
MBD2 DBD conf: MBD2-DBD methyl-DNA binding inhibition, TR-FRET confirmation. inhibition, % at 4.4 µM. AID 720531. shares compounds with MBD2 DNA inh. hit rate 26% among 1,000. TR-FRET MBD2-DBD binding to methylated oligonucleotide; in the data active = inhibition above about 14%
Numbers stand for hits; . = inactive; / = not tested or not shown; + = active, no number. Sampled rows, rich in hits. Any-hit rate of the full collection: about 1.9%. Rule as the data show it, unless noted: active = inhibition above about 21%; inactive = the rest.

SMILES | NSD2 inh | LEDGF integ inh | TDP2 inh | UHRF1 binding | MBD2 DNA inh | CASP6 VEID inh | UHRF1 DNA bind | MBD2 DBD conf
CCN(CC(=O)NC(C)(C)C)Cc1nc2c(Br)cc(Br)cc2c(=O)[nH]1 | / | . | . | . | 41 | . | . | .
O=C(O)CC(NC(=O)COc1ccc(Cl)cc1Cl)C(=O)O (stereo not drawn) | . | . | . | . | 26 | / | . | .
Cn1cccc1CC(=O)N/N=C/C=C/c1ccco1 | . | 48 | . | 53 | 23 | . | 26 | 24
Cc1ccc(C)c(N2N=C(C(=O)O)CCC2=O)c1 | . | . | . | . | . | . | / | /
CC=Cc1ccc2n(c1=O)C[C@@H]1[C@@H](CO)[C@H](C(=O)NCC(F)(F)F)[C@H]2N1C(C)=O (mixture of isomers) | / | / | / | / | / | . | / | /
Cc1ccccc1NC(=O)/C=C/c1cccs1 | . | . | . | . | . | . | / | /
COc1ccc(NC(=O)Nc2ccc3c(c2)C(=O)N([C@H](C)CO)C[C@H](C)[C@@H](CN(C)C(=O)Nc2cccc4ccccc24)O3)cc1 | / | / | / | / | / | . | / | /
Cc1ccc2[nH]c(=O)c(CN(Cc3ccc4c(c3)OCO4)Cc3nnnn3Cc3ccco3)cc2c1 | . | . | . | . | . | / | / | /
Brc1ccc2c(c1)-c1ccccc1C1=NCCN12 | . | . | . | . | . | . | / | /
C[C@@H]1CN([C@H](C)CO)C(=O)c2cccc(NS(=O)(=O)c3cn(C)cn3)c2O[C@H]1CN(C)Cc1ccc2c(c1)OCO2 | / | / | / | / | / | . | / | /
CC(C)Oc1ccc2nnnn2n1 | / | . | . | 21.7 | 14.4 | . | . | .
CC(C)NC(=O)N(C)C[C@@H]1Oc2ccc(NC(=O)Nc3ccccc3)cc2CC(=O)N([C@H](C)CO)C[C@@H]1C | / | / | / | / | / | . | / | /
Clc1ccc(-c2nnc(SCc3ccon3)o2)c(Cl)c1 | . | . | . | . | . | / | / | /
O=C(NCc1ccc2c(c1)OCO2)C1CCC(CNS(=O)(=O)c2ccc(Cl)cc2)CC1 (stereo not drawn) | . | . | . | . | 20 | . | . | .
c1ccc(Oc2ncnc3ccccc23)cc1 | . | . | . | . | 21 | . | . | .
CCOC(=O)C1=C(C)NC(C)=C(C(=O)OC)C1c1cccc([N+](=O)[O-])c1 (stereo not drawn) | / | . | . | . | . | / | / | /
Cc1ccc(/C=C2\SC(=S)N(CCC(=O)NNC(=O)c3ccc(O)cc3)C2=O)cc1 | . | . | . | . | . | . | / | /
COc1ccc(NC(=O)N(C)C[C@@H]2Oc3ccc(NC(=O)Nc4ccccc4)cc3CC(=O)N([C@@H](C)CO)C[C@@H]2C)cc1 | / | / | / | / | / | . | / | /
Cc1csc(NC(=O)/C=C/c2ccco2)n1 | . | . | . | . | . | / | / | /
O=C(C[C@@H]1CC[C@@H]2[C@H](COC[C@@H](O)CN2Cc2cccc(-c3ccncc3)c2)O1)N1CCN(c2ccccc2)CC1 | / | / | / | / | / | . | / | /
CCc1ccc(/C=C2\SC(=S)N(CCCC(=O)Nc3cc(C)on3)C2=O)cc1 | . | . | . | . | 14.7 | . | . | .
Cc1ccc(CC(=O)Nc2nc3c(s2)CCCC3)cc1 | / | . | . | . | 13 | / | . | .
CN1C2=N[C@@H](c3ccc4ccccc4c3)CC(=O)N2/C(=C\c2ccccc2)[C@H]1c1ccccc1 | / | . | . | 28.4 | 14.1 | / | . | .
C[C@@H]1CCCCO[C@@H](CN(C)S(=O)(=O)c2ccccc2)[C@H](C)CN([C@@H](C)CO)C(=O)c2cc(NC(=O)NC3CCCCC3)ccc2O1 | / | / | / | / | / | . | / | /
COCC(=O)N(C)C[C@@H]1Oc2cc(-c3cccc(F)c3)ccc2S(=O)(=O)N([C@@H](C)CO)C[C@@H]1C | / | / | / | / | / | . | / | /
Cc1csc2c(SCC(=O)NNS(=O)(=O)c3cccc(C(F)(F)F)c3)ncnc12 | . | . | . | . | . | . | / | /
CC1(C)CC(=O)C=C(NCc2ccco2)C1 | . | . | . | . | 34.8 | / | . | .
NCc1cc2c3c(c1)CCCN3CCC2 | . | . | . | . | 18 | . | . | 15
COc1ccc(-c2nc3ccc(Cl)cn3c2Cc2ccccc2C(F)(F)F)cc1OC | / | . | . | . | . | . | / | /
